Laboratory results published in ChEMBL document CHEMBL1147007, “Optimization of 2-aminothiazole derivatives as CCR4 antagonists” (Bioorg Med Chem Lett, 2006).

Tests used:
[1] = biological target: T1, C-C chemokine receptor type 4 (Homo sapiens, UniProt P51679); test: Displacement of [125I]TARC from CCR4 expressed in human CEM cell line; format: cell-based, CCRF-CEM
T1 sequence (P51679 whole entry): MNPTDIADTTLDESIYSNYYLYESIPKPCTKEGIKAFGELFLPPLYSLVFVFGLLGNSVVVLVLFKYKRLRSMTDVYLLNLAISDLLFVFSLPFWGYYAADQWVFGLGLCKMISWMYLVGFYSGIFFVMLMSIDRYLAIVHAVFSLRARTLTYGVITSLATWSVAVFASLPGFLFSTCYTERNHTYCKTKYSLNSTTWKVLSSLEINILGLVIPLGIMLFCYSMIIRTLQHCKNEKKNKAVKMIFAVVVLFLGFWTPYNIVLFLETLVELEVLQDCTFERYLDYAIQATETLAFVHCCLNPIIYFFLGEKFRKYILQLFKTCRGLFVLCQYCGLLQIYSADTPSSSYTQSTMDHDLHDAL
How it was run: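 CEM cells at 5 · 10^6/mL in RPMI-1640 with 0.5% BSA, incubated with compound (diluted in DMSO) and [125I]TARC diluted to 100 pM in buffer, 2 h at room temperature. Bound ligand collected by filtration through GF/B filters and counted by scintillation. Values are means of three experiments (standard deviation ±30%).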

[2] = biological target: T1, C-C chemokine receptor type 4; test: Displacement of [125I]MDC from CCR4 expressed in human CEM cell line; format: cell-based, CCRF-CEM
[3] = Clearance in rat at 0.5 mg/kg, iv; format: ADME, organism-based; set-up: dose 0.5 mg/kg, route intravenous; settings: in vivo
[4] = Terminal half life in rat at 0.5 mg/kg, iv; format: ADME, organism-based; set-up: dose 0.5 mg/kg, route intravenous; settings: in vivo
[5] = Oral bioavailability in rat at 2 mg/kg, po; format: ADME, organism-based; settings: in vivo
How it was run: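 Rats dosed by oral gavage at 2 mg/kg; oral bioavailability determined.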

In the case of `NCc1csc(Nc2cccc3ccccc23)n1`, the IC50 [1] is reported as > 25 µM.
`Cn1ccc2c(Nc3nc(C(C)(C)C)cs3)cccc21` gave an IC50 [1] of 0.037 µM.
`CC(C)(C)c1ccc(-c2csc(Nc3cccc4ccccc34)n2)cc1` showed an IC50 [1] of 0.9 µM.
With `CC(C)c1csc(Cc2cccc3ccccc23)n1` the IC50 [1] was > 25 µM.
With `CC(C)(C)c1csc(Nc2cccc3cccnc23)n1` the IC50 [1] was > 25 µM.
In the case of `CC(C)(C)c1csc(Nc2ccccc2)n1`, the IC50 [1] is reported as 4.5 µM.
Work on `CC(C)c1ccccc1Nc1nc(C(C)(C)C)cs1` yielded an IC50 [1] of 0.44 µM.
Molecule `Cc1cccc(Nc2nc(C(C)(C)C)cs2)c1C` has an IC50 [1] of 0.26 µM.
Work on `CC(C)(C)c1coc(Nc2cccc3ccccc23)n1` yielded an IC50 [1] of 0.08 µM.
In the case of `Cc1cccc(Nc2cc(CN(Cc3ccccc3C(F)(F)F)CC3CCCCC3)no2)c1C`, the IC50 [1] is reported as 12.1 µM.
In the case of `CCNCc1csc(Nc2cccc3ccccc23)n1`, the IC50 [1] is reported as 1 µM.
With `CC(C)CN(Cc1csc(Nc2cccc3ccccc23)n1)CC(C)C` the IC50 [1] was 0.045 µM.
With `CC(C)(C)c1csc(Nc2cccc3[nH]ccc23)n1` the IC50 [1] was 0.49 µM.
With `CC(C)c1csc(Nc2cccc3ccccc23)n1` the IC50 [1] was 0.17 µM.
With `c1ccc2c(Nc3nc(CN(CC4CCCCC4)CC4CCCCC4)cs3)cccc2c1` the IC50 [2] was 0.031 µM, the clearance [3] was 17.8 mL/min/kg and the half-life [4] was 3.6 h. It also gave a bioavailability [5] of 63% and an IC50 [1] of 0.018 µM.
With `Cc1cccc(Nc2cccc(CN(Cc3ccccc3C(F)(F)F)CC3CCCCC3)n2)c1C` the IC50 [1] was 0.34 µM.
In the case of `Cc1csc(N(C)c2cccc3ccccc23)n1`, the IC50 [1] is reported as > 25 µM.
Molecule `CC(C)(C)c1csc(Nc2cccc3ncccc23)n1` has an IC50 [1] of 0.3 µM.
In the case of `Cc1cccc(Nc2cc(CN(Cc3ccccc3C(F)(F)F)CC3CCCCC3)n[nH]2)c1C`, the IC50 [1] is reported as > 25 µM.
In the case of `CC(C)(C)c1csc(Nc2cccc3c2CCCC3)n1`, the IC50 [1] is reported as 0.21 µM.
With `c1ccc(-c2csc(Nc3cccc4ccccc34)n2)cc1` the IC50 [1] was 5.5 µM.
`CCn1ccc2c(Nc3nc(C(C)(C)C)cs3)cccc21` showed an IC50 [1] of 0.21 µM.
With `CC(C)(C)c1ccnc(Nc2cccc3ccccc23)n1` the IC50 [1] was > 25 µM.
`FC(F)(F)c1ccccc1CN(Cc1csc(Nc2cccc3ccccc23)n1)CC1CCCCC1` showed an IC50 [1] of 0.014 µM.
`CC(C)(C)c1csc(Nc2cccc3cnccc23)n1` gave an IC50 [1] of 1.5 µM.
Molecule `CC(C)(C)c1csc(Nc2cccc3ccccc23)n1` has an IC50 [1] of 0.08 µM.
With `Cc1cccc(Nc2cc(CN(Cc3ccccc3C(F)(F)F)CC3CCCCC3)nn2C)c1C` the IC50 [1] was 0.37 µM.
For `Cc1ccccc1Nc1nc(C(C)(C)C)cs1`, the IC50 [1] was 0.9 µM.
Molecule `Cc1csc(Nc2cccc3ccccc23)n1` has an IC50 [2] of 3 µM, a clearance [3] of 70 mL/min/kg and a half-life [4] of 0.4 h. For the same molecule, the bioavailability [5] was 2% and the IC50 [1] was 1.7 µM.
`CC(C)(C)Cc1csc(Nc2cccc3ccccc23)n1` gave an IC50 [1] of 0.22 µM.
`Cc1cccc(Nc2nc(C(C)(C)C)cs2)c1` showed an IC50 [1] of 2 µM.
In the case of `CCN(CC)Cc1csc(Nc2cccc3ccccc23)n1`, the IC50 [1] is reported as 0.8 µM.
